From ChEMBL document CHEMBL4706507, “Chromones bearing amino acid residues: Easily accessible and potent inhibitors of the breast cancer resistance protein ABCG2” (Eur J Med Chem, 2020)

Legend:
[1] = biological target: T1, Broad substrate specificity ATP-binding cassette transporter ABCG2 (Homo sapiens, UniProt Q9UNQ0); assay: (§1) Inhibition of ABCG2 (unknown origin) in HEK293 cells assessed as maximal inhibition of mitoxantrone efflux at 1 uM by fluorescence based flow cytometry relative to control; format: cell-based; conditions: hek293, 1 µM
T1 sequence (Q9UNQ0 whole entry): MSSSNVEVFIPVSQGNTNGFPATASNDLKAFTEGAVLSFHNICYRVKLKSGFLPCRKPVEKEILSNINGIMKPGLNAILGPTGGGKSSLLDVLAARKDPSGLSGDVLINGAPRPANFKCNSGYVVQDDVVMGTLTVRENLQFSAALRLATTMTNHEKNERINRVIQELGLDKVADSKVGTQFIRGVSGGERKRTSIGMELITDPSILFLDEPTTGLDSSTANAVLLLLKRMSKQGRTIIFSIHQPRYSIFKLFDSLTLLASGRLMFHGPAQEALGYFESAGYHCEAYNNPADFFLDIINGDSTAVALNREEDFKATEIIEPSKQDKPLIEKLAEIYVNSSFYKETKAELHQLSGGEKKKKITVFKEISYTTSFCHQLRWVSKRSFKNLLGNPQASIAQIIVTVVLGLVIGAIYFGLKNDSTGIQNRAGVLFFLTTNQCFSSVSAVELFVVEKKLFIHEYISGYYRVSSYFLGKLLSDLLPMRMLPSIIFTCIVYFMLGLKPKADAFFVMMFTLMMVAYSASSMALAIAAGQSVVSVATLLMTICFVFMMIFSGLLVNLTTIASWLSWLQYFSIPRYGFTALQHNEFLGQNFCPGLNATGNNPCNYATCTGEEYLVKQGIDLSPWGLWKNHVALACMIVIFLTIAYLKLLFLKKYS
How it was run: (§2)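 Efflux assay in HEK293-ABCG2 cells, with parental HEK293 cells as negative control. Cells seeded at 5×10^4/well overnight, then given compound plus 4 µM mitoxantrone (0.5% DMSO) for 30 min at 37 °C. Cells washed, trypsinized and resuspended in cold DPBS with 2% BSA.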

[2] = biological target: T1, Broad substrate specificity ATP-binding cassette transporter ABCG2; assay: Inhibition of ABCG2 (unknown origin) expressed in HEK293 cells assessed as maximal inhibition at 1 uM by FACS based flow cytometry; conditions: hek293, 1 µM
[3] = Cytotoxicity against human HEK293 cells assessed as cell viability at 20 uM measured after 72 hrs by MTT assay; format: cell-based; conditions: read-out: Activity
ABCC1 (MRP1) [4] = biological target: T2, ABCC1 (MRP1) (Homo sapiens, UniProt P33527); assay: Inhibition of ABCC1 (unknown origin) expressed in Flp-In-293 cells assessed as maximal inhibition at 1 uM by FACS based flow cytometry
ABCB1 [5] = biological target: T3, ABCB1 (Homo sapiens, UniProt P08183); assay: Inhibition of ABCB1 (unknown origin) expressed in NIH/3T3 cells assessed as maximal inhibition at 1 uM by FACS based flow cytometry
ABCC1 (MRP1) [6] = biological target: T2, ABCC1 (MRP1); assay: Inhibition of ABCC1 (unknown origin) expressed in Flp-In-293 cells assessed as maximal inhibition at 10 uM by FACS based flow cytometry
ABCB1 [7] = biological target: T3, ABCB1; assay: Inhibition of ABCB1 (unknown origin) expressed in NIH/3T3 cells assessed as maximal inhibition at 10 uM by FACS based flow cytometry
[8] = biological target: T1, Broad substrate specificity ATP-binding cassette transporter ABCG2; assay: Inhibition of ABCG2 (unknown origin) in HEK293 cells assessed as maximal inhibition of mitoxantrone efflux by fluorescence based flow cytometry; format: cell-based; how it was run: as §2
[9] = Cytotoxicity against human HEK293 cells assessed as cell viability at 10 uM measured after 72 hrs by MTT assay; format: cell-based; conditions: read-out: Activity
ABCG2 = biological target: T4, ABCG2 (Homo sapiens, UniProt Q9UNQ0); assay: as §1; format: cell-based; conditions: HEK293 cells with ABCG2, probe mitoxantrone, read-out: Imax; how it was run: as §2
T4 sequence (Q9UNQ0 whole entry): T1 sequence (Q9UNQ0 whole entry)

T2 sequence (P33527 whole entry): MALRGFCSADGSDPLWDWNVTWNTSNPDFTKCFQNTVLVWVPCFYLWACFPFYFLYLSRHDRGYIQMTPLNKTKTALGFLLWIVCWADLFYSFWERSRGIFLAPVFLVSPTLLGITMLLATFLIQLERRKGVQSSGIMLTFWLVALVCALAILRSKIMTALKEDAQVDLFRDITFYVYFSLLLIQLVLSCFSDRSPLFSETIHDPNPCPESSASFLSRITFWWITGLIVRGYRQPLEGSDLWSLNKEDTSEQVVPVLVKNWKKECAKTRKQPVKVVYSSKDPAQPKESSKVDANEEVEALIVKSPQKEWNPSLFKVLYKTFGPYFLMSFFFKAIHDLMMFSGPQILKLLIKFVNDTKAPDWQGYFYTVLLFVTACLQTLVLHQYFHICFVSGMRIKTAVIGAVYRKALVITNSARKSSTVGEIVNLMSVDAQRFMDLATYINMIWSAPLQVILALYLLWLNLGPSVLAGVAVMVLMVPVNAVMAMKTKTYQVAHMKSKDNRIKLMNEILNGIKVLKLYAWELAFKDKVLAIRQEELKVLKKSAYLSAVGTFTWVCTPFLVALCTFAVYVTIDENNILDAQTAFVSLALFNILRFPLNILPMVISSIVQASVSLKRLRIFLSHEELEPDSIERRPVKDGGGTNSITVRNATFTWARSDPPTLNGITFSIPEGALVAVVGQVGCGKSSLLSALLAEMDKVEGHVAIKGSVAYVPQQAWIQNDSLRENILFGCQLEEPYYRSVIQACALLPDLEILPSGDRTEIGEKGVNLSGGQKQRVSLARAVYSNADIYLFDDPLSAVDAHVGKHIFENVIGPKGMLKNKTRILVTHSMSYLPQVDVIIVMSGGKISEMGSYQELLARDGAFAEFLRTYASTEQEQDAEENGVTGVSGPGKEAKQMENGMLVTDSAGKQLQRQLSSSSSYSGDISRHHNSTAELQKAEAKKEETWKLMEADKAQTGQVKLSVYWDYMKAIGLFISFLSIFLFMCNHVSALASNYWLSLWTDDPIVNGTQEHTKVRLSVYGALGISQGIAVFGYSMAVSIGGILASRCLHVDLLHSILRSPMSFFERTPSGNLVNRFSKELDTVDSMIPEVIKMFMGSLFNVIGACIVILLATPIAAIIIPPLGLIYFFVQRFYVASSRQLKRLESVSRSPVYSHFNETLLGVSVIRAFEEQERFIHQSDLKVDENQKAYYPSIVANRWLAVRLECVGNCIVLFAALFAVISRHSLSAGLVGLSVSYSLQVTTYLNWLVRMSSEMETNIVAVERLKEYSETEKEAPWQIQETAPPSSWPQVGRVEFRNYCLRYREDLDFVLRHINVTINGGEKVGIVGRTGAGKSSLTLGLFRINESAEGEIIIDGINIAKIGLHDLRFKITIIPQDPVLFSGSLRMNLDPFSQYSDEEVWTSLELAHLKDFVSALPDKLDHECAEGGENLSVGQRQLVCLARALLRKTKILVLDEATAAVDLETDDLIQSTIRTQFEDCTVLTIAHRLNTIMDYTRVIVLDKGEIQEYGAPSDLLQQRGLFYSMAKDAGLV
T3 sequence (P08183 whole entry): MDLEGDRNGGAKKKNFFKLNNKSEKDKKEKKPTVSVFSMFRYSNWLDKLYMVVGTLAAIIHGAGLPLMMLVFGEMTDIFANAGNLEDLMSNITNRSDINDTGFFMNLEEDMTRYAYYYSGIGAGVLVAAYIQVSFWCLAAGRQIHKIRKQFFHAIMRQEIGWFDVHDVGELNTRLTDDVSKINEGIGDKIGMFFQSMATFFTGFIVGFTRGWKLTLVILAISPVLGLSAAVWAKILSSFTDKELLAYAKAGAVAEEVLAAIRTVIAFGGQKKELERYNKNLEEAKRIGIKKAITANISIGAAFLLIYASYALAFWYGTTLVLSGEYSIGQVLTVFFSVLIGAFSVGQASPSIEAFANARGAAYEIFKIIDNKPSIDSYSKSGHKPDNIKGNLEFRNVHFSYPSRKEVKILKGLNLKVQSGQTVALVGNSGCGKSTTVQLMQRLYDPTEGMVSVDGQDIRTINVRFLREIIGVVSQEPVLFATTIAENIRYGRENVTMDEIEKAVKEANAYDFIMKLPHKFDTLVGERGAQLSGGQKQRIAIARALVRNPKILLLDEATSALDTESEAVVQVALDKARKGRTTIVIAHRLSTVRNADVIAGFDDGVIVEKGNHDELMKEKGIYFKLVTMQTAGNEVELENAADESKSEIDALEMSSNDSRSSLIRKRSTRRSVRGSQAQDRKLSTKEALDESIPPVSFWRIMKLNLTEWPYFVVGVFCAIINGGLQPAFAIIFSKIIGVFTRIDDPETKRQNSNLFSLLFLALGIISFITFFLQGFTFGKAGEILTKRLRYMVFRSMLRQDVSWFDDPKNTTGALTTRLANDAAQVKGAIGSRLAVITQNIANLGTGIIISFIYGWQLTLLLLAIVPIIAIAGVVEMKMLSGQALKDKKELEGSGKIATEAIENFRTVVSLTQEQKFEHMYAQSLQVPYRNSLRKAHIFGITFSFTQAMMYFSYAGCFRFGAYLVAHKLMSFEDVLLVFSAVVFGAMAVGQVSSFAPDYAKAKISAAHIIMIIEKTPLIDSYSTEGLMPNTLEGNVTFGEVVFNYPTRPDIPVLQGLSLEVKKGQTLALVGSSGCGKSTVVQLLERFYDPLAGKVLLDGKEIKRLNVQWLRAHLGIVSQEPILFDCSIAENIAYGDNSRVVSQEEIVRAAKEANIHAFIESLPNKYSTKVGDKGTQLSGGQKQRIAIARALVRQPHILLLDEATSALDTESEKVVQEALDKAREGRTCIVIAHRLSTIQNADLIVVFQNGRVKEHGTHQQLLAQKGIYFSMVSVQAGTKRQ

inhibition (INH) [2] | inhibition at 1 µM (ABCC1 (MRP1) [4]) | inhibition at 1 µM (ABCB1 [5]) | inhibition at 10 µM (ABCC1 (MRP1) [6]) | inhibition at 10 µM (ABCB1 [7]) | Compound | Imax [1] | viability at 72 h, 20 µM [3] | EC50 [8] | viability at 72 h, 10 µM [9] | Emax at 1 µM (ABCG2)
83% | 10% | 2% | 13% | 2% | CC[C@@H](C)[C@H](NC(=O)c1cc(=O)c2c(OCc3ccccc3Br)cccc2o1)C(=O)N[C@@H](CC(C)C)C(=O)OC | 83% | 104% | 70 nM |  | 
52% | 11% | 4% |  | 6% | CC[C@@H](C)[C@H](NC(=O)c1cc(=O)c2c(OCc3ccc(Br)cc3)cccc2o1)C(=O)N[C@@H](CC(C)C)C(=O)OC | 52% | 101% | 110 nM |  | 
87% | 13% | 8% |  | 7% | COC(=O)[C@@H](NC(=O)c1cc(=O)c2c(OCc3ccccc3Br)cccc2o1)C(C)C | 87% |  | 50 nM | 76% | 
115% | 20% | 7% |  | 5% | COC(=O)[C@H](CC(C)C)NC(=O)c1cc(=O)c2c(OCc3ccccc3Br)cccc2o1 | 115% |  | 140 nM | 87% | 
85% | 11.9% | 7% |  | 6% | COC(=O)[C@@H](Cc1c[nH]c2ccccc12)NC(=O)c1cc(=O)c2c(OCc3ccc(Br)cc3)cccc2o1 | 85% |  | 290 nM | 102% | 
96% | 10.3% | 7% |  | 6% | COC(=O)[C@H](Cc1c[nH]c2ccccc12)NC(=O)c1cc(=O)c2c(OCc3ccc(Br)cc3)cccc2o1 | 96% |  | 480 nM | 77% | 
78% | 5% |  |  |  | CC[C@@H](C)[C@H](NC(=O)c1cc(=O)c2c(OCc3ccccc3Br)cccc2o1)C(=O)OC | 78% |  | 100 nM |  | 
72% | 12% | 2% |  | 11% | CC[C@@H](C)[C@H](NC(=O)c1cc(=O)c2c(OCc3ccc(Br)cc3)cccc2o1)C(=O)N[C@H](C(=O)OC)C(C)C | 72% | 89% | 250 nM |  | 
 | 26% | 5% |  | 6% | COC(=O)[C@H](Cc1ccccc1)NC(=O)c1cc(=O)c2c(OCc3ccccc3Br)cccc2o1 |  |  | 100 nM | 82% | 
 |  |  |  |  | CC[C@@H](C)[C@H](NC(=O)c1cc(=O)c2c(OCc3ccc(Br)cc3)cccc2o1)C(=O)OC |  |  | 590 nM |  | 115%
 | 23% | 6% |  | 7% | COC(=O)[C@H](Cc1ccccc1)NC(=O)c1cc(=O)c2c(OCc3ccc(Br)cc3)cccc2o1 |  |  | 270 nM | 84% | 
94% | 23% | 7% |  | 5% | COC(=O)[C@H](Cc1c[nH]c2ccccc12)NC(=O)c1cc(=O)c2c(OCc3ccccc3Br)cccc2o1 | 94% |  | 600 nM | 88% | 
85% | 11% | 0% |  | 0% | CC[C@@H](C)[C@H](NC(=O)c1cc(=O)c2c(OCc3ccccc3Br)cccc2o1)C(=O)N[C@H](C(=O)OC)C(C)C | 85% | 102% | 70 nM |  | 
